The subject of one assay is MCF7R. The experiment in a line: Growth inhibition of human multidrug-resistant MCF7R cells after 72 hrs by MTS assay. (In general: Tetrazolium dyes change colour on reduction, which living cells bring about.)
A further assay relates to MCF7. The experiment in a line: Growth inhibition of human MCF7 cells after 72 hrs by MTS assay. Particulars: MCF7, 72 h.
A short description of assay [1]: Growth inhibition of human HA22T/VGH cells after 72 hrs by MTS assay.
Assay [2] concerns the target Transcription factor p65 (Homo sapiens) (UniProt Q04206). Nature of the assay: Reduction in DNA binding activity of NF-kappaB p65 subunit in human HA22T/VGH cells after 1.5 hrs relative to control. The class given is cell-based. Particulars: concentration not given here. Put shortly:
(§1)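 HA22T/VGH cells, which have constitutively active NF-κB, were exposed to compounds at 20 µM for 1.5 or 4 h. DNA-binding activity of the NF-κB p65 subunit was measured and expressed as percent of untreated control.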

The target is the same in assay [3]. The experiment in a line: Reduction in DNA binding activity of NF-kappaB p65 subunit in human HA22T/VGH cells after 4 hrs relative to control. In kind it is cell-based. As to conditions: concentration not given here. The method, boiled down:
as §1

pIC50: −log10 of the molar value. Some results are limits rather than exact numbers.

As usually defined, the pIC50 is the IC50 on a negative log10 scale, so that one unit is a factor of ten. Lower therefore signals a high IC50. For orientation: IC70 means the concentration needed for an effect of 70%. Low values mean an effect from little substance, high ones a need for much substance. What is called inhibition is the percentage by which the read-out fell short of the control. A low value points to little suppression.

Transcription factor p65 (Homo sapiens), sequence (Q04206 whole entry): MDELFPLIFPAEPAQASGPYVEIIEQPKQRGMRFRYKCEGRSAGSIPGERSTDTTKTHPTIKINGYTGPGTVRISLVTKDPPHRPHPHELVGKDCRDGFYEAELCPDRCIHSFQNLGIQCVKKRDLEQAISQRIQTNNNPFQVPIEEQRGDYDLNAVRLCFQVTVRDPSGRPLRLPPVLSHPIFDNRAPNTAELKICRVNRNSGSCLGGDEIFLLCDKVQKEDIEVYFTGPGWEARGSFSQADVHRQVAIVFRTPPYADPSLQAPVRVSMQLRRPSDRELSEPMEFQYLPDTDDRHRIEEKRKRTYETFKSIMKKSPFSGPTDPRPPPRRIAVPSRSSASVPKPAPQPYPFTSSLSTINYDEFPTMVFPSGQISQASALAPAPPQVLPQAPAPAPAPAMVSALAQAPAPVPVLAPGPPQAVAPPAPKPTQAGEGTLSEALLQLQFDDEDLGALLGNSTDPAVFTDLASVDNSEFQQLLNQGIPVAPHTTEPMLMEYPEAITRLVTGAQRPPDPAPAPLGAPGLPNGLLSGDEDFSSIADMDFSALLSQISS

For the compound `COc1cc(/C=C/c2cc(/C=C/c3ccc(O)c(OC)c3)on2)ccc1O`, the pIC50 was 4.92 in the assay on MCF7R, 4.88 with MCF7 and 4.89 in assay [1]. For the same compound, the values for the IC70 (in the assay with MCF7R; in the assay with MCF7; in assay [1]) were 24.7 µM, 23.2 µM and 18.3 µM, respectively.

Consider `COc1cc(/C=C/C(=O)/C=C(/C=C/c2ccc(O)c(OC)c2)NC(C)c2ccccc2)ccc1O` (stereo unspecified), for which the pIC50 (with MCF7R; in the assay on MCF7; in assay [1]) was less than 4.00 throughout. In addition, the IC70 (with MCF7R; in the assay on MCF7; in assay [1]) was more than 100 µM in each case.

On to `CCNC(=C\C(=O)/C=C/c1ccc(O)c(OC)c1)/C=C/c1ccc(O)c(OC)c1`, for which the negative-log IC50 (pIC50) with MCF7R was 4.17; in the assay on MCF7, 4.03; in assay [1], 4.58. The figures for the IC70 (in the assay on MCF7R; in the assay with MCF7; in assay [1]) were 88.8 µM, more than 100 µM and 64.4 µM, respectively.

`COc1cc(/C=C/C(=O)/C=C(/C=C/c2ccc(O)c(OC)c2)NC(C)C)ccc1O`: the pIC50 is 4.30 in the assay on MCF7R, 4.15 in the assay on MCF7 and 4.58 in assay [1]. In addition, the IC70 with MCF7R was 79.5 µM; with MCF7 it was 93.5 µM; in assay [1], 29.8 µM.

With `COc1cc(/C=C/C(=O)CC(=O)/C=C/c2ccc(O)c(OC)c2)ccc1O` [CURCUMIN], the values for the negative logarithm of the IC50 (pIC50) (with MCF7R; in the assay on MCF7; in assay [1]) were 4.58, 4.53 and 4.76, respectively. Further, the values for the concentration for an effect of 70% (IC70) (in the assay with MCF7R; with MCF7; in assay [1]) were 46.2 µM, 51.7 µM and 24.6 µM, respectively.

In the case of `COc1cc(/C=C/C(=O)/C=C(/C=C/c2ccc(O)c(OC)c2)NCc2ccccc2)ccc1O`, the pIC50 (in the assay with MCF7R; in the assay on MCF7; in assay [1]) was less than 4.00 throughout. In addition, the IC70 (in the assay with MCF7R; in the assay with MCF7; in assay [1]) was more than 100 µM in each case.

For the compound `CO/N=C(\C=C\c1ccc(O)c(OC)c1)CC(/C=C/c1ccc(O)c(OC)c1)=N/OC`, the pIC50 in the assay with MCF7R was 4.41; with MCF7, 4.44; in assay [1] it was 4.48. The IC70 in the assay on MCF7R worked out at 52.8 µM; in the assay on MCF7, 43.4 µM; in assay [1], 40.4 µM.

On to `COc1cc(/C=C/C(=O)/C=C(N)/C=C/c2ccc(O)c(OC)c2)ccc1O`, for which the results for the negative logarithm of the IC50 (pIC50) (in the assay with MCF7R; in the assay with MCF7; in assay [1]) were 4.26, 4.30 and 4.48, respectively. The values for the IC70 (in the assay with MCF7R; with MCF7; in assay [1]) were 81.8 µM, 68.1 µM and 41.1 µM, respectively.

Consider `COc1cc(/C=C/C(CC(/C=C/c2ccc(O)c(OC)c2)=N/OCc2ccccc2)=N\OCc2ccccc2)ccc1O`, for which the negative-log IC50 (pIC50) in the assay with MCF7R is 5.03; in the assay with MCF7, 5.15; in assay [1], 5.23. Moreover, the concentration for an effect of 70% (IC70) was 12.9 µM in the assay on MCF7R, 9.2 µM in the assay on MCF7 and 8.4 µM in assay [1]. In addition, the inhibition was determined as 33.7% in assay [2] and 64.3% in assay [3].

The values above are taken from ChEMBL document CHEMBL1143177, “Antitumor effects of curcumin and structurally beta-diketone modified analogs on multidrug resistant cancer cells” (Bioorg Med Chem Lett, 2008).
